Experimental data taken from ChEMBL document CHEMBL4028872, “Structure-Activity Relationship, Pharmacological Characterization, and Molecular Modeling of Noncompetitive Inhibitors of the Betaine/γ-Aminobutyric Acid Transporter 1 (BGT1)” (J Med Chem, 2017).

Legend:
Format in all cases: cell-based
[1] = target: Sodium- and chloride-dependent GABA transporter 1 (Homo sapiens, UniProt P30531); details: read-out: IC50
[2] = target: T1, GABA transporter 3 (Mus musculus, UniProt P31649); experiment: Inhibition of mouse GAT2 expressed in HEK293 cells assessed as reduction in [3H]GABA uptake after 3 mins by scintillation counting method
T1 sequence (P31649 whole entry): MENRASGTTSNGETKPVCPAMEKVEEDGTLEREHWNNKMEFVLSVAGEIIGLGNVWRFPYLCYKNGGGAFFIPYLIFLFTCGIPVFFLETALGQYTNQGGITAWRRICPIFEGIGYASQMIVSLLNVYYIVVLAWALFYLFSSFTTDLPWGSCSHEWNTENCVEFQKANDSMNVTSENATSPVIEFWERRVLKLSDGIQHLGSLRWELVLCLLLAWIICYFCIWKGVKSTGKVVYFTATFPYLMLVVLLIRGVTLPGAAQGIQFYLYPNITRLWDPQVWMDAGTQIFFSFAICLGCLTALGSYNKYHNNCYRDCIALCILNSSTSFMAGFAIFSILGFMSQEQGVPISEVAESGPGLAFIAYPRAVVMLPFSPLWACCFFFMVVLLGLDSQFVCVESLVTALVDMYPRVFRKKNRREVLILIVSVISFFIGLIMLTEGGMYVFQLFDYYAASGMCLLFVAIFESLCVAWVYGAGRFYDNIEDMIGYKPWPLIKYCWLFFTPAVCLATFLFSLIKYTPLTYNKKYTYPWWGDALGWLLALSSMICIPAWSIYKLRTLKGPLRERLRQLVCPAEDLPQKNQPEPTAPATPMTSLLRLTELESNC
Procedure, shortened: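 HEK293 cells stably expressing mouse GAT2 were kept under blasticidin-S (5 µg/mL) selection. Ice-cold washes preceded scintillation counting. IC50 came from a variable-slope sigmoidal fit.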

[3] = target: T2, GABA transporter 2 (Mus musculus, UniProt P31651); experiment: Inhibition of mouse BGT1 expressed in HEK293 cells assessed as reduction in [3H]GABA uptake after 3 mins by scintillation counting method; details: read-out: IC50
T2 sequence (P31651 whole entry): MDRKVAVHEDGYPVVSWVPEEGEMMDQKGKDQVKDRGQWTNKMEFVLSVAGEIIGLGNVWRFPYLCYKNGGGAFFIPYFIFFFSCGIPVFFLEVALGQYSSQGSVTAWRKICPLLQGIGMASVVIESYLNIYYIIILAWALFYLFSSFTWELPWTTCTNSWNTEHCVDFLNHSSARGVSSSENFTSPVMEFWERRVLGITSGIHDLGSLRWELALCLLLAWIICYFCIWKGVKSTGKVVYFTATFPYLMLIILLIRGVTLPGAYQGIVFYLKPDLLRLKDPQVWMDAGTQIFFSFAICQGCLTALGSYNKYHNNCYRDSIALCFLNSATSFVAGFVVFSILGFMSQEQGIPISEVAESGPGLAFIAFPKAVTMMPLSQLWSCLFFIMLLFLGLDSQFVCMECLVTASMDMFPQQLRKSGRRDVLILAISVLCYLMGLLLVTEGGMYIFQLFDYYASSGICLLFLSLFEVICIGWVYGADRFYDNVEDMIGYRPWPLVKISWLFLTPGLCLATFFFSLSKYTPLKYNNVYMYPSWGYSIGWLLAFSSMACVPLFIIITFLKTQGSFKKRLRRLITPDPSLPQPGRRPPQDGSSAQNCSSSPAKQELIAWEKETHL
Procedure, shortened: (§1)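 HEK293 lines stably expressing a single mouse GAT subtype, kept under blasticidin-S (5 µg/mL) selection. Cells were assayed about 24 h after plating with 30 nM [3H]GABA plus varying compound concentrations for 3 min at 37 °C in HBSS buffered with 20 mM HEPES (1 mM CaCl2, 1 mM MgCl2, pH 7.4). Cells were washed ice-cold and radioactivity counted. IC50 came from sigmoidal variable-slope fits.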

[4] = target: Sodium- and chloride-dependent GABA transporter 1 (Mus musculus, UniProt P31648); experiment: Inhibition of mouse GAT1 expressed in HEK293 cells assessed as reduction in [3H]GABA uptake after 3 mins by scintillation counting method
Procedure, shortened: as §1

Sodium- and chloride-dependent GABA transporter 1 (Homo sapiens, UniProt P30531), sequence (P30531 whole entry): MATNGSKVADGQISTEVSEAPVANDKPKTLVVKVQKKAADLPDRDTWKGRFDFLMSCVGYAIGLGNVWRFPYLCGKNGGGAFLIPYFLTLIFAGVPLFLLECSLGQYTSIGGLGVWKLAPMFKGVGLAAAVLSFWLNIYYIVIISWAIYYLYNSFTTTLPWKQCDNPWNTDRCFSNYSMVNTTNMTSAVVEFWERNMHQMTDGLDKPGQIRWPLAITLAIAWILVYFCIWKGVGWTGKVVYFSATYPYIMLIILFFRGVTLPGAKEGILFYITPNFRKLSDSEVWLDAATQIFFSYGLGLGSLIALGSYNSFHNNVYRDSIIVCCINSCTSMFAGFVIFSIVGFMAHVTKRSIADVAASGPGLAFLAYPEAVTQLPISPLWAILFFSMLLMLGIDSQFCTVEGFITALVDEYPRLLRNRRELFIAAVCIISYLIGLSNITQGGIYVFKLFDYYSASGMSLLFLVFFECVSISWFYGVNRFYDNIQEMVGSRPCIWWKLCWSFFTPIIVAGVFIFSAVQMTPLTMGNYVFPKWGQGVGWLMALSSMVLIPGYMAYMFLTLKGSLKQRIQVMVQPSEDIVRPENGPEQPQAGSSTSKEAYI

Compound: O=C(OC1CCN(Cc2ccccc2)CC1)c1ccccc1
- IC50 [1]: > 1000 µM
- IC50 [2]: 349 µM
- IC50 [3]: 106 µM

Compound: O=C(NC1CCN(Cc2ccccc2)CC1)c1cccs1
- IC50 [4]: > 400 µM
- IC50 [2]: > 400 µM
- IC50 [3]: 179 µM

Compound: COc1cccc(CN2CCC(NC(=O)c3cccnc3Cl)CC2)c1
- IC50 [4]: > 1000 µM
- IC50 [2]: > 1000 µM
- IC50 [3]: 1670 µM

Compound: O=C(NC1CCN(Cc2ccccc2)CC1)c1cccnc1Cl
- IC50 [4]: > 1000 µM
- IC50 [2]: > 1000 µM
- IC50 [3]: 1650 µM

Compound: O=C(NC1CCN(Cc2ccc(-c3ccccc3)cc2)CC1)c1ccc(Cl)nc1Cl
- IC50 [4]: > 300 µM
- IC50 [2]: > 300 µM
- IC50 [3]: > 300 µM

Compound: O=C(OC1CCN(Cc2ccccc2)CC1)c1ccc(Cl)cc1Cl
- IC50 [1]: > 1000 µM
- IC50 [2]: > 1000 µM
- IC50 [3]: > 1000 µM

Compound: NC(=O)c1cccc(CN2CCC(NC(=O)c3ccc(Cl)nc3Cl)CC2)c1
- IC50 [4]: > 300 µM
- IC50 [2]: > 300 µM
- IC50 [3]: > 300 µM

Compound: COc1cccc(CN2CCC(NC(=O)c3cccnc3)CC2)c1
- IC50 [4]: > 1000 µM
- IC50 [2]: > 1000 µM
- IC50 [3]: > 1000 µM

Compound: COC(=O)c1cccc(CN2CCC(NC(=O)c3ccc(Cl)nc3Cl)CC2)c1
- IC50 [4]: > 300 µM
- IC50 [2]: > 300 µM
- IC50 [3]: > 300 µM

Compound: O=C(NC1CCN(Cc2cccc(F)c2)CC1)c1ccc(Cl)cc1Cl
- IC50 [4]: > 1000 µM
- IC50 [2]: > 1000 µM
- IC50 [3]: 34 µM

Compound: O=C(NC1CCN(Cc2c[nH]c3ccccc23)CC1)c1ccc(Cl)nc1Cl
- IC50 [4]: > 300 µM
- IC50 [2]: > 300 µM
- IC50 [3]: 58 µM

Compound: O=C(NC1CCN(Cc2ccccc2)CC1)c1ccncc1
- IC50 [4]: > 1000 µM
- IC50 [2]: > 1000 µM
- IC50 [3]: 1150 µM

Compound: O=C(NC1CCN(Cc2cccc(Cl)c2)CC1)c1ccc(Cl)cc1Cl
- IC50 [4]: > 300 µM
- IC50 [2]: > 300 µM
- IC50 [3]: > 300 µM

Compound: O=C(NC1CCN(Cc2cccc([N+](=O)[O-])c2)CC1)c1ccc(Cl)nc1Cl
- IC50 [4]: > 300 µM
- IC50 [2]: > 300 µM
- IC50 [3]: > 300 µM

Compound: O=C(NC1CCN(Cc2cccs2)CC1)c1ccc(Cl)nc1Cl
- IC50 [4]: > 300 µM
- IC50 [2]: > 300 µM
- IC50 [3]: > 300 µM

Compound: O=C(NC1CCN(Cc2ccccc2)CC1)c1ccccc1Cl
- IC50 [4]: > 400 µM
- IC50 [2]: > 400 µM
- IC50 [3]: 151 µM

Compound: O=C(NC1CCN(Cc2ccccc2)CC1)c1cccnc1
- IC50 [4]: > 1000 µM
- IC50 [2]: > 1000 µM
- IC50 [3]: > 1000 µM

Compound: O=C(NC1CCN(Cc2ccc3c(c2)OCO3)CC1)c1ccc(Cl)nc1Cl
- IC50 [4]: > 300 µM
- IC50 [2]: > 300 µM
- IC50 [3]: 60 µM

Compound: COc1cccc(CN2CCC(NC(=O)c3ccc(Cl)cc3Cl)CC2)c1
- IC50 [4]: > 200 µM
- IC50 [2]: > 200 µM
- IC50 [3]: 26 µM

Compound: O=C(NC1CCN(Cc2ccccc2)CC1)c1cnccc1Cl
- IC50 [4]: > 1000 µM
- IC50 [2]: 150 µM
- IC50 [3]: 39 µM

Compound: O=C(NC1CCN(Cc2ccc(OC(F)(F)F)cc2)CC1)c1ccc(Cl)cc1Cl
- IC50 [4]: > 1000 µM
- IC50 [2]: > 1000 µM
- IC50 [3]: > 1000 µM

Compound: O=C(NC1CCN(Cc2ccccc2)CC1)c1ccnc(Cl)c1
- IC50 [4]: > 1000 µM
- IC50 [2]: > 1000 µM
- IC50 [3]: 300 µM

Compound: O=C(NC1CCN(Cc2cccc(OC(F)(F)F)c2)CC1)c1ccc(Cl)cc1Cl
- IC50 [4]: > 1000 µM
- IC50 [2]: > 1000 µM
- IC50 [3]: 160 µM

Compound: O=C(NC1CCN(Cc2ccccc2)CC1)c1ccc(Cl)cc1
- IC50 [4]: > 1000 µM
- IC50 [2]: 590 µM
- IC50 [3]: 77 µM

Compound: COc1cccc(CN2CCC(NC(=O)c3ccc(Cl)nc3)CC2)c1
- IC50 [4]: > 1000 µM
- IC50 [2]: 540 µM
- IC50 [3]: 115 µM

Compound: Cc1cc(C)cc(CN2CCC(NC(=O)c3ccc(Cl)cc3Cl)CC2)c1
- IC50 [4]: > 300 µM
- IC50 [2]: > 300 µM
- IC50 [3]: > 300 µM

Compound: COc1cc(CN2CCC(NC(=O)c3ccc(Cl)cc3Cl)CC2)cc(OC)c1
- IC50 [4]: > 1000 µM
- IC50 [2]: 1200 µM
- IC50 [3]: 30 µM

Compound: O=C(NC1CCN(Cc2cc(Cl)cc(Cl)c2)CC1)c1ccc(Cl)cc1Cl
- IC50 [4]: > 300 µM
- IC50 [2]: > 300 µM
- IC50 [3]: > 300 µM

Compound: Clc1ccc(CNC2CCN(Cc3ccccc3)CC2)c(Cl)c1
- IC50 [1]: > 400 µM
- IC50 [2]: > 400 µM
- IC50 [3]: 112 µM

Compound: COc1cccc(CN2CCC(NC(=O)c3ccncc3)CC2)c1
- IC50 [4]: > 1000 µM
- IC50 [2]: > 1000 µM
- IC50 [3]: > 1000 µM

Compound: COc1cccc(CN2CCC(NC(=O)c3cccs3)CC2)c1
- IC50 [4]: > 400 µM
- IC50 [2]: > 400 µM
- IC50 [3]: 390 µM

Compound: O=C(O)c1cccc(CN2CCC(NC(=O)c3ccc(Cl)nc3Cl)CC2)c1
- IC50 [4]: > 300 µM
- IC50 [2]: > 300 µM
- IC50 [3]: > 300 µM

Compound: O=C(NC1CCN(Cc2cccc(OCCO)c2)CC1)c1ccc(Cl)nc1Cl
- IC50 [4]: > 300 µM
- IC50 [2]: > 300 µM
- IC50 [3]: > 300 µM

Compound: Cc1cccc(CN2CCC(NC(=O)c3ccc(Cl)cc3Cl)CC2)c1
- IC50 [4]: > 300 µM
- IC50 [2]: > 300 µM
- IC50 [3]: > 300 µM

Compound: O=C(NC1CCN(Cc2cccc(O)c2)CC1)c1ccc(Cl)nc1Cl
- IC50 [4]: > 300 µM
- IC50 [2]: > 300 µM
- IC50 [3]: > 300 µM
